Measured values from ChEMBL document CHEMBL4715736, “Identification of anticancer agents based on the thieno[2,3-b]pyridine and 1H-pyrazole molecular scaffolds” (2016).

How the values were obtained:
Format in all cases: functional
Conditions in all cases: read-out: Activity
LOX IMVI = assay: Growth inhibition of human LOX IMVI cells assessed as cell growth at 10 uM incubated for 48 hrs by sulforhodamine B assay relative to control
How it was run: (§1)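 Submitted to the NCI Developmental Therapeutics Program for the NCI60 human tumour cell line panel. First screen at a single 10 µM concentration. Read-out is growth relative to untreated control cells set at 100%.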

PC-3 = assay: Growth inhibition of human PC-3 cells assessed as cell growth at 10 uM incubated for 48 hrs by sulforhodamine B assay relative to control
How it was run: (§2)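 Run by the NCI Developmental Therapeutics Program as part of its 60-line human tumour panel. Each compound tested at a single 10 µM dose. Growth expressed as % relative to untreated control cells (100%).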

ACHN = assay: Growth inhibition of human ACHN cells assessed as cell growth at 10 uM incubated for 48 hrs by sulforhodamine B assay relative to control
How it was run: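 NCI Developmental Therapeutics Program NCI60 human tumour cell line panel, one-dose primary screen with every compound at 10 µM. Growth is expressed as % of untreated control cells (100%).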

786-0 = assay: Growth inhibition of human 786-0 cells assessed as cell growth at 10 uM incubated for 48 hrs by sulforhodamine B assay relative to control
How it was run: (§3)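 NCI Developmental Therapeutics Program NCI60 panel. Compounds that were active in the 10 µM one-dose screen went on to dose–response testing. Growth at each concentration is expressed relative to untreated control (100%). GI50 (concentration giving 50% of maximal inhibition of proliferation) and TGI (concentration giving total growth inhibition) were derived from the curves.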

NCI-H460 = assay: Growth inhibition of human NCI-H460 cells assessed as cell growth at 10 uM incubated for 48 hrs by sulforhodamine B assay relative to control; how it was run: as §1
T47D = assay: Growth inhibition of human T47D cells assessed as cell growth at 10 uM incubated for 48 hrs by sulforhodamine B assay relative to control; how it was run: as §2
HCT-116 = assay: Growth inhibition of human HCT-116 cells assessed as cell growth at 10 uM incubated for 48 hrs by sulforhodamine B assay relative to control; how it was run: as §1
SK-MEL-28 = assay: Growth inhibition of human SK-MEL-28 cells assessed as cell growth at 10 uM incubated for 48 hrs by sulforhodamine B assay relative to control; how it was run: as §2
SN12C = assay: Growth inhibition of human SN12C cells assessed as cell growth at 10 uM incubated for 48 hrs by sulforhodamine B assay relative to control; how it was run: as §2
OVCAR-4 = assay: Growth inhibition of human OVCAR-4 cells assessed as cell growth at 10 uM incubated for 48 hrs by sulforhodamine B assay relative to control; how it was run: as §2
KM12 = assay: Growth inhibition of human KM12 cells assessed as cell growth at 10 uM incubated for 48 hrs by sulforhodamine B assay relative to control; how it was run: as §1
MDA-MB-468 = assay: Growth inhibition of human MDA-MB-468 cells assessed as cell growth at 10 uM incubated for 48 hrs by sulforhodamine B assay relative to control; how it was run: as §1
NCI-H322M = assay: Growth inhibition of human NCI-H322M cells assessed as cell growth at 10 uM incubated for 48 hrs by sulforhodamine B assay relative to control; how it was run: as §1
OVCAR-5 = assay: Growth inhibition of human OVCAR-5 cells assessed as cell growth at 10 uM incubated for 48 hrs by sulforhodamine B assay relative to control; how it was run: as §2
MCF7 = assay: Growth inhibition of human MCF7 cells assessed as cell growth at 10 uM incubated for 48 hrs by sulforhodamine B assay relative to control; how it was run: as §1
UO-31 = assay: Growth inhibition of human UO-31 cells assessed as cell growth at 10 uM incubated for 48 hrs by sulforhodamine B assay relative to control; how it was run: as §2
MDA-MB-435 = assay: Growth inhibition of human MDA-MB-435 cells assessed as cell growth at 10 uM incubated for 48 hrs by sulforhodamine B assay relative to control; how it was run: as §1
OVCAR-3 = assay: Growth inhibition of human OVCAR-3 cells assessed as cell growth at 10 uM incubated for 48 hrs by sulforhodamine B assay relative to control; how it was run: as §2
SF-295 = assay: Growth inhibition of human SF-295 cells assessed as cell growth at 10 uM incubated for 48 hrs by sulforhodamine B assay relative to control; how it was run: as §2
RPMI-8226 = assay: Growth inhibition of human RPMI-8226 cells assessed as cell growth at 10 uM incubated for 48 hrs by sulforhodamine B assay relative to control; how it was run: as §2
NCI-H226 = assay: Growth inhibition of human NCI-H226 cells assessed as cell growth at 10 uM incubated for 48 hrs by sulforhodamine B assay relative to control; how it was run: as §1
NCI/ADR-RES = assay: Growth inhibition of human NCI/ADR-RES cells assessed as cell growth at 10 uM incubated for 48 hrs by sulforhodamine B assay relative to control; how it was run: as §1
SF-539 = assay: Growth inhibition of human SF-539 cells assessed as cell growth at 10 uM incubated for 48 hrs by sulforhodamine B assay relative to control; how it was run: as §2
SR = assay: Growth inhibition of human SR cells assessed as cell growth at 10 uM incubated for 48 hrs by sulforhodamine B assay relative to control; how it was run: as §2
DU-145 = assay: Growth inhibition of human DU-145 cells assessed as cell growth at 10 uM incubated for 48 hrs by sulforhodamine B assay relative to control; how it was run: as §3
HCC 2998 = assay: Growth inhibition of human HCC 2998 cells assessed as cell growth at 10 uM incubated for 48 hrs by sulforhodamine B assay relative to control; how it was run: as §3
MOLT-4 = assay: Growth inhibition of human MOLT-4 cells assessed as cell growth at 10 uM incubated for 48 hrs by sulforhodamine B assay relative to control; how it was run: as §1
HL-60(TB) = assay: Growth inhibition of human HL-60(TB) cells assessed as cell growth at 10 uM incubated for 48 hrs by sulforhodamine B assay relative to control
How it was run: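 Screened by the NCI Developmental Therapeutics Program on its panel of 60 human tumour cell lines. Compounds were first tested at a single 10 µM dose, and compounds active there went to dose-response curves. Growth is expressed relative to untreated control (100%). GI50 (50% of maximal proliferation inhibition) and TGI (total growth inhibition) were derived from the dose-response data.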

Malme-3M = assay: Growth inhibition of human Malme-3M cells assessed as cell growth at 10 uM incubated for 48 hrs by sulforhodamine B assay relative to control; how it was run: as §1
SK-MEL-5 = assay: Growth inhibition of human SK-MEL-5 cells assessed as cell growth at 10 uM incubated for 48 hrs by sulforhodamine B assay relative to control; how it was run: as §2
Hs-578T = assay: Growth inhibition of human Hs-578T cells assessed as cell growth at 10 uM incubated for 48 hrs by sulforhodamine B assay relative to control; how it was run: as §1
SW-620 = assay: Growth inhibition of human SW-620 cells assessed as cell growth at 10 uM incubated for 48 hrs by sulforhodamine B assay relative to control; how it was run: as §2
RXF 393 = assay: Growth inhibition of human RXF 393 cells assessed as cell growth at 10 uM incubated for 48 hrs by sulforhodamine B assay relative to control; how it was run: as §2

Row | SMILES | growth at 10 µM (LOX IMVI) [%] | growth at 10 µM (PC-3) [%] | growth at 10 µM (ACHN) [%] | growth at 10 µM (786-0) [%] | growth at 10 µM (NCI-H460) [%] | growth at 10 µM (T47D) [%] | growth at 10 µM (HCT-116) [%] | growth at 10 µM (SK-MEL-28) [%] | growth at 10 µM (SN12C) [%] | growth at 10 µM (OVCAR-4) [%] | growth at 10 µM (KM12) [%] | growth at 10 µM (MDA-MB-468) [%] | growth at 10 µM (NCI-H322M) [%] | growth at 10 µM (OVCAR-5) [%] | growth at 10 µM (MCF7) [%] | growth at 10 µM (UO-31) [%] | growth at 10 µM (MDA-MB-435) [%] | growth at 10 µM (OVCAR-3) [%] | growth at 10 µM (SF-295) [%] | growth at 10 µM (RPMI-8226) [%] | other results
1 | CC1(C)CCc2cc(-c3ccn(S(=O)(=O)c4ccc(Cl)cc4Cl)n3)ccc2O1 | 104 | 62.3 | 103 | 79 | 95.6 | 76.6 | 73.6 | 102 | 89.6 | 69 | 92.9 | 81.5 | 90.5 | 97.5 | 86.6 | 73.3 | 95.7 | 101 | 94.4 | 79 | growth at 10 µM (NCI-H226): 87%; growth at 10 µM (NCI/ADR-RES): 96.1%; growth at 10 µM (SF-539): 103%; growth at 10 µM (SR): 77.9%; growth at 10 µM (DU-145): 96.9%; growth at 10 µM (HCC 2998): 99.1%; growth at 10 µM (MOLT-4): 84.8%; growth at 10 µM (HL-60(TB)): 102%; growth at 10 µM (Malme-3M): 85.1%; growth at 10 µM (SK-MEL-5): 97.3%; growth at 10 µM (Hs-578T): 98.8%; growth at 10 µM (SW-620): 91.9%
2 | COc1ccc(S(=O)(=O)n2ccc(-c3ccc4c(c3)CCC(C)(C)O4)n2)cc1 | 79.5 | 78 | 104 | 67.6 | 75.4 | 46.7 | 68.3 | 98.3 | 97.5 | 52.3 | 81.9 | 36.6 | 101 | 109 | 73.5 | 78.1 | 74.3 | 81.2 | 47.7 | 49.2 | growth at 10 µM (RXF 393): 110%; growth at 10 µM (NCI-H226): 71.4%; growth at 10 µM (NCI/ADR-RES): 57.3%; growth at 10 µM (SF-539): 103%; growth at 10 µM (HCC 2998): 88.9%; growth at 10 µM (MOLT-4): 65.9%; growth at 10 µM (HL-60(TB)): 60%; growth at 10 µM (Malme-3M): 110%; growth at 10 µM (SK-MEL-5): 42.6%; growth at 10 µM (Hs-578T): 97.8%; growth at 10 µM (SW-620): 90.3%
